Activity calls are given as the source filed them.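 How the source made its calls: active means tumorsphere count inhibition of at least 15% in the mean or in any single replicate; inactive means the rest.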
The molecules below were run on SUM159 tumorsphere formation, imaging, 9 days (assay: tumorsphere growth blockade in breast cancer cells – imaging, SUM159, single point, dry powder, set 2, orthogonal assay for breast cancer stem cell project, confirmation (AID 504859)). Settings: at 20 µM; stronger effect = higher value.
Procedure, shortened: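 Assay system: SUM159 breast cancer cells forming tumorspheres; Buffer or medium: 5% FBS medium plus 0.5% methylcellulose; Timing: culture at 37 °C, 5% CO2; Measured by: 2x transmitted-light imaging, 9 sites; Plate: Low-attachment wells.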

Compound | inhibition
COc1ccc(/C=C/C(=O)NC2=NCCS2)c(OC)c1 | 3.49% (inactive)
Cc1ccc(/C=C/C(=O)NC2=NCCS2)cc1 | -19.9% (inactive)
CC(C)c1ccc(/C=C/C(=O)NC2=NCCS2)cc1 | 15.4%
Cc1csc(NC(=O)c2ccc(COc3cccc(OC(F)(F)F)c3)o2)n1 | -1.1% (inactive)
Cc1csc(NC(=O)c2ccc(COc3ccccc3F)o2)n1 | 1.67% (inactive)
Cc1csc(NC(=O)c2ccc(COc3cccc(Cl)c3)o2)n1 | 5.07% (inactive)
CCc1ccc(/C=C/C(=O)NC2=NCCS2)cc1 | 0.128% (inactive)
O=C(/C=C/c1ccc(Cl)c(Cl)c1)NC1=NCCS1 | 2.48% (inactive)
O=C(/C=C/c1ccc(-c2ccccc2)cc1)NC1=NCCS1 | 20.5%
O=C(NC1CCCC1)c1ccc(COc2ccccc2)o1 | 11% (inactive)
Cc1csc(NC(=O)c2ccc(COc3ccccc3)o2)n1 | 19.1%
